# Source: ChEMBL document CHEMBL1121371, “Antihypertensive 5,6-diarylpyridazin-3-ones” (1980)
# Test system: Rattus norvegicus
# Test: Antihypertensive activity in spontaneously hypertensive rats was measured as average blood pressure at 100 mg/kg, po after 24 hours of postdose-2
# Format: functional
# Details: not given
# Outline: (§1)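 Spontaneously hypertensive rats aged 12 to 16 weeks, in groups of five with systolic pressure of 170 mmHg or more. Oral dosing as a solution or suspension in 0.25% methylcellulose, 5 mL/kg, with a vehicle control group. Tail-cuff systolic pressure was read predose and 4 and 24 h after each of two doses. Values were compared with predose by Student's t test.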
row,Structure (SMILES),BP [mmHg]
1,N#Cc1c(-c2ccc(Cl)cc2)c(-c2ccc(Cl)cc2)nn(CCCC(=O)O)c1=O,180
2,CCOC(=O)CCCn1nc(-c2ccc(Cl)cc2)c(-c2ccc(Cl)cc2)c(C(C)=O)c1=O,181
3,CC(=O)c1c(-c2ccc(Cl)cc2)c(-c2ccc(Cl)cc2)nn(CCN2CCCCC2)c1=O,176
4,CC(C)NCCn1nc(-c2ccc(Cl)cc2)c(-c2ccc(Cl)cc2)c(C#N)c1=O.Cl,173

# Test system: Rattus norvegicus
# Test: Antihypertensive activity in spontaneously hypertensive rats, measured as average blood pressure at 100 mg/kg, p.o. before predose; No significant lowering of blood pressure
# Format: functional, organism-based
# Set-up: dose 100 mg/kg
# Details: not given
row,Structure (SMILES),BP
1,CC(=O)c1c(-c2ccc(O)cc2)c(-c2ccc(O)cc2)nn(CC[n+]2ccccc2)c1=O,Not significant
2,CCn1nc(-c2ccc(Cl)cc2)c(-c2ccc(Cl)cc2)c(C(C)=O)c1=O,Not significant
3,Oc1nnc(-c2ccccc2)c(-c2ccccc2)c1-c1cccc(Cl)c1,Not significant
4,CCCC(=O)c1c(O)nnc(-c2ccc(Cl)cc2)c1-c1ccc(Cl)cc1,Not significant
5,COc1ccc(OC)c(-c2c(-c3ccccc3)c(-c3ccccc3)nn(CCO)c2=O)c1,Not significant
6,CCOC(=O)NCCn1nc(-c2ccc(Cl)cc2)c(-c2ccc(Cl)cc2)c(C(C)=O)c1=O,Not significant
7,COc1ccccc1-c1c(-c2ccccc2)c(-c2ccccc2)nn(CCO)c1=O,Not significant
8,COc1ccc(-c2nn(CCO)c(=O)c(C#N)c2-c2ccc(OC)cc2)cc1,Not significant
9,N#Cc1c(-c2ccc(Cl)cc2)c(-c2ccc(Cl)cc2)nn(CCCl)c1=O,Not significant
10,O=c1c(-c2ccccc2)c(-c2ccc(Cl)cc2)c(-c2ccc(Cl)cc2)nn1CCO,Not significant
11,Cn1nc(-c2ccccc2)c(-c2ccccc2)c(C#N)c1=O,Not significant
12,CC(=O)c1c(-c2ccc(Cl)cc2)c(-c2ccc(Cl)cc2)nn(CC(=O)O)c1=O,Not significant
13,O=C(O)c1c(O)nnc(-c2ccc(Cl)cc2)c1-c1ccc(Cl)cc1,Not significant
14,CC(=O)c1c(-c2ccccc2)c(-c2ccccc2)nn(CCCC(=O)O)c1=O,Not significant
15,CC(=O)c1c(O)nnc(-c2ccc(Cl)cc2)c1-c1ccc(Cl)cc1,Not significant
16,Cc1ccc(-c2nn(CCO)c(=O)c(-c3ccccc3)c2-c2ccc(C)cc2)cc1,Not significant
17,N#Cc1c(O)nnc(-c2ccc(Cl)c(Cl)c2)c1-c1ccc(Cl)c(Cl)c1,Not significant
18,COc1ccccc1-c1c(O)nnc(-c2ccccc2)c1-c1ccccc1,Not significant
19,CC(=O)c1c(O)nnc(-c2ccccc2)c1-c1ccccc1,Not significant
20,COc1ccc(OC)c(-c2c(O)nnc(-c3ccccc3)c2-c2ccccc2)c1,Not significant
21,CC(=O)c1c(-c2ccc(Cl)cc2)c(-c2ccc(Cl)cc2)nn(CCCCCCN2C(=O)c3ccccc3C2=O)c1=O,Not significant
22,CCOC(=O)Cn1nc(-c2ccc(OC)cc2)c(-c2ccc(OC)cc2)c(C(C)=O)c1=O,Not significant
23,O=c1c(-c2ccc3ccccc3c2)c(-c2ccccc2)c(-c2ccccc2)nn1CCO,Not significant
24,CCC(=O)c1c(-c2ccc(Cl)cc2)c(-c2ccc(Cl)cc2)nn(CCO)c1=O,Not significant
25,C/C(=N\N)c1c(O)nnc(-c2ccccc2)c1-c1ccccc1,Not significant
26,O=C(O)c1c(-c2ccc(Cl)cc2)c(-c2ccc(Cl)cc2)nn(CCO)c1=O,Not significant

row,Structure (SMILES),BP
1,COc1cc(-c2c(O)nnc(-c3ccc(Cl)cc3)c2-c2ccc(Cl)cc2)cc(OC)c1OC,Not significant
2,CC(=O)c1c(-c2ccc(O)cc2)c(-c2ccc(O)cc2)nn(CCO)c1=O,Not significant
3,CCOC(=O)CCCn1nc(-c2ccccc2)c(-c2ccccc2)c(C(C)=O)c1=O,Not significant
4,O=C(O)CCCn1nc(-c2ccccc2)c(-c2ccccc2)c(-c2ccccc2)c1=O,Not significant
5,N#Cc1c(-c2ccc(F)cc2)c(-c2ccc(F)cc2)nn(CCO)c1=O,Not significant
6,CC(=O)Nc1ccc(-c2c(-c3ccc(Cl)cc3)c(-c3ccc(Cl)cc3)nn(CCO)c2=O)cc1,Not significant
7,O=c1c(-c2ccc(Br)cc2)c(-c2ccccc2)c(-c2ccccc2)nn1CCO,Not significant
8,N#Cc1c(O)nnc(-c2ccccc2Cl)c1-c1ccccc1Cl,Not significant
9,C=Cn1nc(-c2ccc(Cl)cc2)c(-c2ccc(Cl)cc2)c(C(C)=O)c1=O,Not significant
10,CC(=O)c1c(-c2ccc(Cl)cc2)c(-c2ccc(Cl)cc2)nn(CCCN(C)C)c1=O,Not significant
11,CC(=O)c1c(-c2ccc(Cl)cc2)c(-c2ccc(Cl)cc2)nn(CC(N)=O)c1=O,Not significant
12,Oc1nnc(-c2ccccc2)c(-c2ccccc2)c1-c1ccc(Br)cc1,Not significant
13,CC(=O)c1c(-c2ccc(OCc3ccccc3)cc2)c(-c2ccc(OCc3ccccc3)cc2)nn(CCO)c1=O,Not significant
14,N#Cc1c(-c2ccc(Cl)c(Cl)c2)c(-c2ccc(Cl)c(Cl)c2)nn(CCO)c1=O,Not significant
15,COc1ccc(-c2nn(CCO)c(=O)c(C(C)=O)c2-c2ccc(OC)cc2)cc1,Not significant
16,COc1cccc(-c2c(-c3ccccc3)c(-c3ccccc3)nn(CCO)c2=O)c1,Not significant
17,CC(=O)c1c(-c2ccc(Cl)cc2)c(-c2ccc(Cl)cc2)nn(CC[N+](C)(C)C)c1=O,Not significant
18,CC(=O)Cn1nc(-c2ccc(Cl)cc2)c(-c2ccc(Cl)cc2)c(C#N)c1=O,Not significant
19,CC(C)C(=O)c1c(-c2ccc(Cl)cc2)c(-c2ccc(Cl)cc2)nn(CCO)c1=O,Not significant
20,CC(=O)c1c(-c2ccc(Cl)cc2)c(-c2ccc(Cl)cc2)nn(CCCl)c1=O,Not significant
21,CC(=O)c1c(-c2ccc(Cl)cc2)c(-c2ccc(Cl)cc2)nn(CC(C)O)c1=O (configuration not stated),Not significant
22,CC(=O)c1c(-c2ccc(Cl)cc2)c(-c2ccc(Cl)cc2)nn(CC(O)CNC(C)C)c1=O (configuration not stated),Not significant
23,COc1ccc(-c2nnc(O)c(C(C)=O)c2-c2ccc(OC)cc2)cc1,Not significant
24,N#Cc1c(O)nnc(-c2ccc(Br)cc2)c1-c1ccc(Br)cc1,Not significant
25,Cc1ccc(-c2nnc(O)c(C#N)c2-c2ccc(C)cc2)cc1,Not significant
26,COc1ccc(-c2c(O)nnc(-c3ccccc3)c2-c2ccccc2)cc1,Not significant

row,Structure (SMILES),BP
1,COC(=O)Cn1nc(-c2ccc(Cl)cc2)c(-c2ccc(Cl)cc2)c(C#N)c1=O,Not significant
2,CC(O)c1c(-c2ccccc2)c(-c2ccccc2)nn(CCO)c1=O (configuration not stated),Not significant
3,Cc1ccc(-c2c(O)nnc(-c3ccccc3)c2-c2ccccc2)cc1,Not significant
4,CCOC(=O)CCCn1nc(-c2ccc(Cl)cc2)c(-c2ccc(Cl)cc2)c(C#N)c1=O,Not significant
5,CCCC(=O)c1c(-c2ccc(Cl)cc2)c(-c2ccc(Cl)cc2)nn(CCO)c1=O,Not significant
6,O=c1c(-c2cccc(Cl)c2)c(-c2ccccc2)c(-c2ccccc2)nn1CCO,Not significant
7,O=c1cc(-c2ccc(Cl)cc2)c(-c2ccc(Cl)cc2)nn1CCO,Not significant
8,CC(=O)c1c(-c2ccc(Cl)cc2)c(-c2ccc(Cl)cc2)nn(CCN2C(=O)c3ccccc3C2=O)c1=O,Not significant
9,COc1ccc(-c2c(-c3ccccc3)c(-c3ccccc3)nn(CCO)c2=O)cc1,Not significant
10,CC(=O)c1c(-c2ccc(Cl)cc2)c(-c2ccc(Cl)cc2)nn(CCI)c1=O,Not significant
11,CC(=O)c1c(O)nnc(-c2ccc(F)cc2)c1-c1ccc(F)cc1,Not significant
12,O=C(c1ccccc1)c1c(-c2ccccc2)c(-c2ccccc2)nn(CCO)c1=O,Not significant
13,N#Cc1c(-c2ccccc2Cl)c(-c2ccccc2Cl)nn(CCO)c1=O,Not significant
14,CCCC(=O)c1c(-c2ccc(Cl)cc2)c(-c2ccc(Cl)cc2)nn(C(C)CO)c1=O (configuration not stated),Not significant
15,CC(=O)c1c(-c2ccc(Cl)cc2)c(-c2ccc(Cl)cc2)nn(CC2CO2)c1=O (configuration not stated),Not significant
16,CC(=O)c1c(-c2ccccc2)c(-c2ccccc2)nn(C)c1=O,Not significant
17,Oc1nnc(-c2ccccc2)c(-c2ccccc2)c1-c1ccccc1,Not significant
18,CC(=O)c1c(-c2ccc(Cl)cc2)c(-c2ccc(Cl)cc2)nn(CCCCCO)c1=O,Not significant
19,CCOC(=O)c1c(-c2ccc(Cl)cc2)c(-c2ccc(Cl)cc2)nn(CCO)c1=O,Not significant
20,O=S(=O)(c1ccccc1)c1c(O)nnc(-c2ccccc2)c1-c1ccccc1,Not significant
21,COc1ccc(-c2c(-c3ccccc3)c(-c3ccccc3)nn(CCO)c2=O)cc1OC,Not significant
22,Cc1ccc(-c2nnc(O)c(-c3ccccc3)c2-c2ccc(C)cc2)cc1,Not significant
23,Oc1nnc(-c2ccccc2)c(-c2ccccc2)c1-c1ccc(Cl)cc1,Not significant
24,COC(=O)Cn1nc(-c2ccc(Cl)cc2)c(-c2ccc(Cl)cc2)c(C(C)=O)c1=O,Not significant
25,CC(=O)c1c(-c2ccc(Cl)cc2)c(-c2ccc(Cl)cc2)nn(CC(O)CCl)c1=O (configuration not stated),Not significant

# Test system: Rattus norvegicus
# Test: Antihypertensive activity in spontaneously hypertensive rats was measured as average blood pressure at 100 mg/kg, p.o. after 4 hours of postdose-1.
# Format: functional
# Details: route oral
# Outline: as §1
row,Structure (SMILES),BP [mmHg]
1,N#Cc1c(-c2ccc(Cl)cc2)c(-c2ccc(Cl)cc2)nn(CCCC(=O)O)c1=O,202
2,CCOC(=O)CCCn1nc(-c2ccc(Cl)cc2)c(-c2ccc(Cl)cc2)c(C(C)=O)c1=O,192
3,CC(=O)c1c(-c2ccc(Cl)cc2)c(-c2ccc(Cl)cc2)nn(CCN2CCCCC2)c1=O,180
4,CC(C)NCCn1nc(-c2ccc(Cl)cc2)c(-c2ccc(Cl)cc2)c(C#N)c1=O.Cl,218

# Test system: Rattus norvegicus
# Test: Antihypertensive activity in spontaneously hypertensive rats was measured as average blood pressure at 100 mg/kg, p.o. after 24 hours of postdose-1.
# Format: functional
# Details: route oral
# Outline: as §1
row,Structure (SMILES),BP [mmHg]
1,N#Cc1c(-c2ccc(Cl)cc2)c(-c2ccc(Cl)cc2)nn(CCCC(=O)O)c1=O,204
2,CCOC(=O)CCCn1nc(-c2ccc(Cl)cc2)c(-c2ccc(Cl)cc2)c(C(C)=O)c1=O,174
3,CC(=O)c1c(-c2ccc(Cl)cc2)c(-c2ccc(Cl)cc2)nn(CCN2CCCCC2)c1=O,163
4,CC(C)NCCn1nc(-c2ccc(Cl)cc2)c(-c2ccc(Cl)cc2)c(C#N)c1=O.Cl,206

# Test system: Rattus norvegicus
# Test: Antihypertensive activity in spontaneously hypertensive rats was measured as average blood pressure at 100 mg/kg, p.o. after 4 hours of postdose-2
# Format: functional
# Details: route oral
# Outline: as §1
row,Structure (SMILES),BP [mmHg]
1,N#Cc1c(-c2ccc(Cl)cc2)c(-c2ccc(Cl)cc2)nn(CCCC(=O)O)c1=O,175
2,CCOC(=O)CCCn1nc(-c2ccc(Cl)cc2)c(-c2ccc(Cl)cc2)c(C(C)=O)c1=O,188
3,CC(=O)c1c(-c2ccc(Cl)cc2)c(-c2ccc(Cl)cc2)nn(CCN2CCCCC2)c1=O,165
4,CC(C)NCCn1nc(-c2ccc(Cl)cc2)c(-c2ccc(Cl)cc2)c(C#N)c1=O.Cl,209

# Test system: Rattus norvegicus
# Test: Antihypertensive activity in spontaneously hypertensive rats was measured as average blood pressure at 100 mg/kg, p.o. before predose
# Format: functional
# Details: route oral
# Outline: as §1
row,Structure (SMILES),BP [mmHg]
1,N#Cc1c(-c2ccc(Cl)cc2)c(-c2ccc(Cl)cc2)nn(CCCC(=O)O)c1=O,215
2,CCOC(=O)CCCn1nc(-c2ccc(Cl)cc2)c(-c2ccc(Cl)cc2)c(C(C)=O)c1=O,196
3,CC(=O)c1c(-c2ccc(Cl)cc2)c(-c2ccc(Cl)cc2)nn(CCN2CCCCC2)c1=O,192
4,CC(C)NCCn1nc(-c2ccc(Cl)cc2)c(-c2ccc(Cl)cc2)c(C#N)c1=O.Cl,220
